Values after ≈ are worked out from the molar mass of the structure shown.
Experiments:
[1] = Clearance in beagle dog at 10 mg/kg, iv; format: ADME, organism-based, Canis lupus familiaris; design: dose 10 mg/kg, route intravenous; conditions: in vivo
Method in brief: (§1)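 Male rats (Wistar Han) and Beagle dogs received 10 mg/kg as a 15 min iv infusion. Serial 200 µL whole-blood samples were taken from 0 to 24 h. Plasma levels were measured by LC–MS/MS against a standard curve after methanol protein precipitation. Parameters were estimated non-compartmentally.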

[2] = Volume of distribution in beagle dog at 10 mg/kg, iv; format: ADME, organism-based, Canis lupus familiaris; design: dose 10 mg/kg, route intravenous; conditions: in vivo; method in brief: as §1
[3] = target: Voltage-dependent L-type calcium channel subunit alpha-1C (Homo sapiens, UniProt Q13936); assay: Inhibition of […] channel Cav1.2 (unknown origin)
Method in brief: (§2)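 Automated IonWorks patch clamp was run on CHO or HEK cells expressing each channel. A channel-specific voltage pulse was applied before compound and again about 3 min after addition.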

[4] = target: Voltage-dependent T-type calcium channel subunit alpha-1H (Homo sapiens, UniProt O95180); assay: Inhibition of […] channel Cav3.2 (unknown origin); method in brief: as §2
[5] = AUC in beagle dog at 10 mg/kg, iv; format: ADME, organism-based, Canis lupus familiaris; design: dose 10 mg/kg, route intravenous; conditions: plasma; method in brief: as §1
[6] = target: Sodium-dependent noradrenaline transporter (Homo sapiens) (UniProt P23975); assay: Inhibition of NET (unknown origin) at 30 uM
Sodium-dependent noradrenaline transporter (Homo sapiens), sequence (P23975 whole entry): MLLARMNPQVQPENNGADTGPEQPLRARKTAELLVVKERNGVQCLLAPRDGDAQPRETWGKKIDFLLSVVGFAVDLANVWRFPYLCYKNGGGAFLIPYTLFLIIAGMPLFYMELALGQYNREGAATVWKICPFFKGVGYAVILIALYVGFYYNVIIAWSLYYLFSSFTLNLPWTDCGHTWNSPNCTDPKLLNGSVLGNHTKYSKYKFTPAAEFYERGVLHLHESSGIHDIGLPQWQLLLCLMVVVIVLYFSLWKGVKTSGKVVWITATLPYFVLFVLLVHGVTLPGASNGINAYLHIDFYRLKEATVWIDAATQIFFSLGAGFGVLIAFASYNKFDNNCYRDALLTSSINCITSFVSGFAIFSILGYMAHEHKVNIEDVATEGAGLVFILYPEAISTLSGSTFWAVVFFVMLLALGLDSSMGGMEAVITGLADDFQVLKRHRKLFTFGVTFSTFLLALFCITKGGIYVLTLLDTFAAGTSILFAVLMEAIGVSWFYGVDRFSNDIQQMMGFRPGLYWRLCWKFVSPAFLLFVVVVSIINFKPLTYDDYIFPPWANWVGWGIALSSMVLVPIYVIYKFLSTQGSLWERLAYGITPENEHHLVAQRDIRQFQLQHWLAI

[7] = Inhibition of Escherichia coli topoisomerase IV ATPase activity
[8] = target: T1, Potassium voltage-gated channel subfamily KQT member 1 (Homo sapiens, UniProt P51787); assay: Inhibition of potassium channel IKs (unknown origin); method in brief: as §2
T1 sequence (P51787 whole entry): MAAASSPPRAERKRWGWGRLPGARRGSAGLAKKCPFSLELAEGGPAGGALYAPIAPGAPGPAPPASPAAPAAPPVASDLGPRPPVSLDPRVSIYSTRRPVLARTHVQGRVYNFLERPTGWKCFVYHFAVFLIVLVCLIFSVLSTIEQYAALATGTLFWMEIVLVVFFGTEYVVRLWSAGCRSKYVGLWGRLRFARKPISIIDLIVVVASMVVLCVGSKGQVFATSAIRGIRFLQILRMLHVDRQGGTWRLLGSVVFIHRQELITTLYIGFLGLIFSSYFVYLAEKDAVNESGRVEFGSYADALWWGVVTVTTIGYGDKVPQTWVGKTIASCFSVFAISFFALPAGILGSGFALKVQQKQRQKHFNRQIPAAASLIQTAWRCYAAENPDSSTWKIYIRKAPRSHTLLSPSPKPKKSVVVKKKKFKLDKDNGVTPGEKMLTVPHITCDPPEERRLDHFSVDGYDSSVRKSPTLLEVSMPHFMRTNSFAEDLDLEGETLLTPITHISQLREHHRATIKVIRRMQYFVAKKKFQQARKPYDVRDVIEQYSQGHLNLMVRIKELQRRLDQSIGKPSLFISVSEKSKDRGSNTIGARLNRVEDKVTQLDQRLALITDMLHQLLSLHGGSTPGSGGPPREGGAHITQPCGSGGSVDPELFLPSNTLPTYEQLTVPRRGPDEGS

[9] = Half life in beagle dog at 10 mg/kg, iv; format: ADME, organism-based, Canis lupus familiaris; design: dose 10 mg/kg, route intravenous; conditions: in vivo; method in brief: as §1
[10] = target: T2, A-type voltage-gated potassium channel KCND3 (Homo sapiens, UniProt Q9UK17); assay: Inhibition of potassium channel Kv4.3 (unknown origin); method in brief: as §2
T2 sequence (Q9UK17 whole entry): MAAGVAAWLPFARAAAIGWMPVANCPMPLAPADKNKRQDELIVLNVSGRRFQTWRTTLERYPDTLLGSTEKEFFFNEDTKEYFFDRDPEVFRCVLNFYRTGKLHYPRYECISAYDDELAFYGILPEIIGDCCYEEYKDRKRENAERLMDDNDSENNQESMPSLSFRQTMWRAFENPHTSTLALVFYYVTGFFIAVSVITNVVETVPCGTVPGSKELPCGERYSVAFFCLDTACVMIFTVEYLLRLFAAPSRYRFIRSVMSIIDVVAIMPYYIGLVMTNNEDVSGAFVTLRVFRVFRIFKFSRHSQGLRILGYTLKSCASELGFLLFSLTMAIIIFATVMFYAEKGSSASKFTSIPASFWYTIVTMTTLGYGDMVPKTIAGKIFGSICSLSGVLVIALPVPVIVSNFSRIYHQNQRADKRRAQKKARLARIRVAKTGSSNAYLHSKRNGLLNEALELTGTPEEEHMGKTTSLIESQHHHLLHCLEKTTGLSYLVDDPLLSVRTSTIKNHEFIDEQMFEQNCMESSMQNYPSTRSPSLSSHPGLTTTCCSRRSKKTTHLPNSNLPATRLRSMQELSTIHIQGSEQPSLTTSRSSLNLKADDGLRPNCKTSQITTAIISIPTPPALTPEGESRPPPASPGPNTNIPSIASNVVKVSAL

[11] = target: Sodium channel protein type 5 subunit alpha (Homo sapiens, UniProt Q14524); assay: Inhibition of […] channel Nav1.5 (unknown origin); method in brief: as §2
Sodium channel protein type 5 subunit alpha, sequence (Q14524 whole entry): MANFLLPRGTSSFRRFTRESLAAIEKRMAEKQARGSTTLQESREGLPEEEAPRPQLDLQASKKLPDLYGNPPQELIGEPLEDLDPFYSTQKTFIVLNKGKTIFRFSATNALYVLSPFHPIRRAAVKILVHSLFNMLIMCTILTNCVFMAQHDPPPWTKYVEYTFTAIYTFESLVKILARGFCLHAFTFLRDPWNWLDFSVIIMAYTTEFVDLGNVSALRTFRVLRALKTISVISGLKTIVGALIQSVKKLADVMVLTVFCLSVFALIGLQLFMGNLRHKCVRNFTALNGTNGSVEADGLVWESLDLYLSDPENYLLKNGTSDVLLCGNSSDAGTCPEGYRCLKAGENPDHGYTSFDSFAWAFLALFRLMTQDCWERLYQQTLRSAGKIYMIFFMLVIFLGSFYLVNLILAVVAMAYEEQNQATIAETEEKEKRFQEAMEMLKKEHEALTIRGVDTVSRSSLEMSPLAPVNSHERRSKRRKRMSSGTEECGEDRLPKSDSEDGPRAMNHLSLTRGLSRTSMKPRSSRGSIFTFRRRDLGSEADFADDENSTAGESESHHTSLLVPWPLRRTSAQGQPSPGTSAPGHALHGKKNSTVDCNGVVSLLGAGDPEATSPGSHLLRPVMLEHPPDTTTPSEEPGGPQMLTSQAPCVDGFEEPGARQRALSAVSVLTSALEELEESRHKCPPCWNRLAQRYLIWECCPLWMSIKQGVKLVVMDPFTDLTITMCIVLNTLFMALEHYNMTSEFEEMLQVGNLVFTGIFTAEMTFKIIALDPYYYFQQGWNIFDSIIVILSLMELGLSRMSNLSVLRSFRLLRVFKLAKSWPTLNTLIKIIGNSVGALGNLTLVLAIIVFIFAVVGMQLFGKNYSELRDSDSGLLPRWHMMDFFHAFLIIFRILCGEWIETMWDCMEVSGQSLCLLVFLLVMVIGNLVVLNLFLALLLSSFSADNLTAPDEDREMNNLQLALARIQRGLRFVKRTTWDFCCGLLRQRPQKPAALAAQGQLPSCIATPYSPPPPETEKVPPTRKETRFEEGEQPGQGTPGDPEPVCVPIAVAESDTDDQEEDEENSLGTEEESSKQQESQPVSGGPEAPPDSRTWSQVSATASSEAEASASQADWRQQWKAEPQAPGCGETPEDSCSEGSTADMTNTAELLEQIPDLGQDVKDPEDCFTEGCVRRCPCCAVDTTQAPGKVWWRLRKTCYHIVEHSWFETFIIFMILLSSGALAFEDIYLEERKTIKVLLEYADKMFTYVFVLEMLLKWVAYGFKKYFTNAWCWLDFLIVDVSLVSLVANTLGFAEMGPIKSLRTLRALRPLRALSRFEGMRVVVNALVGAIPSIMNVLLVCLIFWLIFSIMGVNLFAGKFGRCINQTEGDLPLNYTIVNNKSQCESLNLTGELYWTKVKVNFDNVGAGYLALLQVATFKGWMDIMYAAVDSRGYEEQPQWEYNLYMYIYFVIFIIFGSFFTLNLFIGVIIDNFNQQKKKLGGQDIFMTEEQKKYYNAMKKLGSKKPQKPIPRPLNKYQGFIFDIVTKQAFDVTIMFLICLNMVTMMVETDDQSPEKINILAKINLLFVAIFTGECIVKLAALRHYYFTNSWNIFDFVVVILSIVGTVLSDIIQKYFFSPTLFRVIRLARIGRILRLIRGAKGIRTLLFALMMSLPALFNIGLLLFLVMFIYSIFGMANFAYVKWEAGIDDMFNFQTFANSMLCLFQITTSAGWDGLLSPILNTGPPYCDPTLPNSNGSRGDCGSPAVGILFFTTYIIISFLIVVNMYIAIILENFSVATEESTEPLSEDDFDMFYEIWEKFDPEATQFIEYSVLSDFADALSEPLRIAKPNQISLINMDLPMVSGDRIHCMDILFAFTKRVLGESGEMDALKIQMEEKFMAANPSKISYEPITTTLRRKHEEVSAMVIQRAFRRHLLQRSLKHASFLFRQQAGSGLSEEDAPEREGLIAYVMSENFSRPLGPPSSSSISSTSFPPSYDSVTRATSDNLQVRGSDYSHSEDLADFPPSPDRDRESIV

[12] = Half life in rat at 10 mg/kg, iv; format: ADME, organism-based; design: dose 10 mg/kg, route intravenous; conditions: in vivo; method in brief: as §1
Escherichia coli [13] = assay: Antimicrobial activity against Escherichia coli W3110 after 18 to 20 hrs by broth microdilution; format: functional; conditions: K-12 substr. W3110
Method in brief: (§3)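 Broth microdilution followed CLSI guidelines in Mueller Hinton broth. Inocula were grown 18–20 h at 35 °C on blood agar. Compound in DMSO was tested in doubling dilutions from 64 to 0.06 µg/mL, at 2% DMSO final. Plates were incubated 18–20 h and read at OD 620 nm. MIC was taken as the concentration giving >90% growth inhibition.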

[14] = target: Potassium voltage-gated channel subfamily A member 5 (Homo sapiens, UniProt P22460); assay: Inhibition of potassium channel Kv1.5 (unknown origin); method in brief: as §2
Potassium voltage-gated channel subfamily A member 5, sequence (P22460 whole entry): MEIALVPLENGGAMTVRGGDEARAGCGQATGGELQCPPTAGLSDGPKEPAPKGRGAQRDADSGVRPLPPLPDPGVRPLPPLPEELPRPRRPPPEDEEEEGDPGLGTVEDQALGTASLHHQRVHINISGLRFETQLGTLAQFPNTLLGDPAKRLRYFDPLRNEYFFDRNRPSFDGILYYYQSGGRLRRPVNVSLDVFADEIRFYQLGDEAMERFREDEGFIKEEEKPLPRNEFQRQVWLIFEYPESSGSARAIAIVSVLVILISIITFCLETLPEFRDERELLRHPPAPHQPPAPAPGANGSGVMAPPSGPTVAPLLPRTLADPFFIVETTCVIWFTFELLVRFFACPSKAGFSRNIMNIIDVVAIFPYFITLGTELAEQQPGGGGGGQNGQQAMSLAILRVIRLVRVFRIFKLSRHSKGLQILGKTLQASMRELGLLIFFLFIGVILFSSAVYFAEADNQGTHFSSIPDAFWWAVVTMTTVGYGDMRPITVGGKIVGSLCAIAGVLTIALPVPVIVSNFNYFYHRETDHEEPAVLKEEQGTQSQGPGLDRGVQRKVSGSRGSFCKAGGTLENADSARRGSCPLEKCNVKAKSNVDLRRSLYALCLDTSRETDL

Pseudomonas aeruginosa [15] = assay: Antimicrobial activity against Pseudomonas aeruginosa clinical isolate after 18 to 20 hrs by broth microdilution; format: functional; method in brief: as §3
Pseudomonas aeruginosa [16] = assay: Antimicrobial activity against Pseudomonas aeruginosa PAO1 after 18 to 20 hrs by broth microdilution; format: functional; method in brief: as §3
Klebsiella pneumoniae = assay: Antimicrobial activity against Klebsiella pneumoniae after 18 to 20 hrs by broth microdilution; format: functional; method in brief: as §3
[17] = Volume of distribution in rat at 10 mg/kg, iv; format: ADME, organism-based; design: dose 10 mg/kg, route intravenous; conditions: in vivo; method in brief: as §1
[18] = Bioavailability in rat at 10 mg/kg, […]; format: ADME, organism-based; conditions: in vivo
[19] = target: 5-hydroxytryptamine receptor 4 (Homo sapiens) (UniProt Q13639); assay: Inhibition of 5-HT4 receptor (unknown origin) at 30 uM
5-hydroxytryptamine receptor 4 (Homo sapiens), sequence (Q13639 whole entry): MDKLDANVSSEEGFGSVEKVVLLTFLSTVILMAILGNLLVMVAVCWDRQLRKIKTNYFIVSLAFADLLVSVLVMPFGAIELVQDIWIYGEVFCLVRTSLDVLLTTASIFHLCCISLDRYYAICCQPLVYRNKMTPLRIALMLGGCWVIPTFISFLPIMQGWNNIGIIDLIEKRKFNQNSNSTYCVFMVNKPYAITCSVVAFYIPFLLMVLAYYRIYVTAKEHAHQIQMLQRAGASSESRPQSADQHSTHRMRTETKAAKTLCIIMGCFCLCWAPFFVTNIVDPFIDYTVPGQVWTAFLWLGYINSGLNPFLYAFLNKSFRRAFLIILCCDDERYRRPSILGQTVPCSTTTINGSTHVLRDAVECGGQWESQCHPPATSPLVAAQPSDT

Escherichia coli [20] = assay: Antimicrobial activity against Escherichia coli after 18 to 20 hrs by broth microdilution; format: functional; method in brief: as §3

Structure (SMILES) | clearance [1] [mL/min/kg] | Vd [2] [L/kg] | IC50 [3] [µM] | IC50 [4] [µM] | AUC [5] [ng·h/mL] | inhibition [6] [%] | IC50 [7] [µM] | IC50 [8] [µM] | half-life [9] [h] | IC50 [10] [µM] | IC50 [11] [µM] | half-life [12] [h] | MIC90 (Escherichia coli [13]) [µg/mL] | IC50 [14] [µM] | MIC90 (Pseudomonas aeruginosa [15]) [µg/mL] | MIC90 (Pseudomonas aeruginosa [16]) [µg/mL] | MIC90 (Klebsiella pneumoniae) [µg/mL] | Vd [17] [L/kg] | bioavailability [18] [%] | inhibition [19] [%] | other results
N[C@@H](Cn1c(=O)cnc2ccc(F)cc21)[C@H]1CC[C@H](NCc2ncc3c(n2)NC(=O)CO3)CC1 | 14 | 4 | > 333 | > 100 | 12000 | 9 | 0.003 | > 333 | 9 | > 100 | > 333 | 10 | < 0.06 | > 100 | 4 (≈ 8.56 µM) | 0.5 (≈ 1.07 µM) | 16 (≈ 34.2 µM) | 9 | 2 | 7 | MIC90 (Escherichia coli [20]): 1 µg/mL (≈ 2.14 µM)
COc1ccc2ncc(=O)n(CCN3CCC(NCc4ccc5c(n4)NC(=O)CO5)CC3)c2c1 | 8.5 | 2 | > 333 | > 100 | 6800 | 61 | 0.0022 | > 100 | 13 | > 100 | 92 | 1.9 | 0.13 (≈ 0.28 µM) | > 100 | 4 (≈ 8.61 µM) | 1 (≈ 2.15 µM) | 4 (≈ 8.61 µM) | 23 | 18 | 99 | MIC90 (Escherichia coli [20]): 0.25 µg/mL (≈ 0.538 µM)

From ChEMBL document CHEMBL3352316, “Optimization of physicochemical properties and safety profile of novel bacterial topoisomerase type II inhibitors (NBTIs) with activity against Pseudomonas aeruginosa” (Bioorg Med Chem, 2014)
